CTSL1 counter: Fasciola hepatica cathepsin L1 inhibitors, primary screen, counter-screen for PFM18AAP inhibitor project, biochemical, QFRET, fluorogenic peptide substrate; recombinant F. hepatica cathepsin L1, Z-Leu-Arg-MCA fluorescence; inhibition, % at 5.96 µM; 0.49% of 300,000 active; AID 1906, 2009;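 active = inhibition above the mean of all tested compounds plus 3 SD, set per screening campaign, cut at about 17% in these data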;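 note: 0% = plate median of test compound wells and 100% = 1 µM Z-Phe-Ala-diazomethylketone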
PP5 primary: PP5 phosphatase inhibitors, primary screen, biochemical, fluorescence | purified PP5c, OMFP substrate fluorescence | inhibition, % at 6.7 µM | 0.18% of 320,000 active;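 active = inhibition above the campaign's mean inhibition across all tested compounds plus 3 SD, cut at about 9.5% in these data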;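 note: 0% = DMSO only and 100% = 100 µM cantharidin control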
Target sequence (P53041 whole entry, looked up): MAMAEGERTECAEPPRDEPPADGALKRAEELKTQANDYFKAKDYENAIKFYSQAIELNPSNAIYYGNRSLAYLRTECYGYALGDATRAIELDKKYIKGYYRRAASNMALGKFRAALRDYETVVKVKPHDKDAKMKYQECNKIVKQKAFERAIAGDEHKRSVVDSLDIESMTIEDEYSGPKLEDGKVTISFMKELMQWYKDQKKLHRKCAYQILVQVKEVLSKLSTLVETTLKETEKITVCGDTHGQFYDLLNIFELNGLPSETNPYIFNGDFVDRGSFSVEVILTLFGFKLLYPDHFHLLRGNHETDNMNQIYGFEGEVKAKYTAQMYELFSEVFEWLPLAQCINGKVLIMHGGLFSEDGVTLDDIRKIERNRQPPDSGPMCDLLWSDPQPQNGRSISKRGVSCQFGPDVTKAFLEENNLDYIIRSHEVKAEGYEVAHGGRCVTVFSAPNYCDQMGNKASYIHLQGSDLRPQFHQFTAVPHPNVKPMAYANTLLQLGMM
UBC13 inh: UBC13 polyubiquitin chain formation inhibitors, primary screen, biochemical, TR-FRET, uHTS; inhibition, % at 20 µM; AID 485273, 2010; Ubiquitin-conjugating enzyme E2 N (Homo sapiens), P61088; 0.47% of 330,000 active; in the data active = inhibition above about 45%, passing the limit was not always enough
Target sequence (P61088 whole entry, looked up): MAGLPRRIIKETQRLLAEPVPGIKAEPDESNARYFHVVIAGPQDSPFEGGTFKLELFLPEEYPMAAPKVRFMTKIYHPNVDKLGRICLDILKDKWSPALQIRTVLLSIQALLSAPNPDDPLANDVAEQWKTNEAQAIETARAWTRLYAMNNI
UCH37 inh: inhibitors of human UCH37 deubiquitinase, primary screen, biochemical, Ub-AMC cleavage, fluorescence. Ubiquitin carboxyl-terminal hydrolase isozyme L5 (Homo sapiens), Q9Y5K5. AID 588478, 2011. purified proteasome/UCH37. inhibition, % (no concentration beside the values). 0.33% of 330,000 active;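 active = mean inhibition over replicate wells above about 20%, limit read from the data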;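 note: 0% = compound-free wells with enzyme and 100% = wells lacking proteasome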
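assay system = human UCH37 enzyme supplied as purified proteasome complex | amount = proteasome at 0.15 nM in the dispensed enzyme solution | schedule = 30 min compound-proteasome preincubation then 25 min substrate reaction, room temperature | measured by = fluorescence, ex 355 nm, em 460 nm | benchmarks = no-proteasome wells (full inhibition) and compound-free wells (no inhibition)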
PREPL inhibitor: PREPL enzyme inhibitors, primary screen, biochemical, fluorescence polarization | recombinant PREPL, fluorescence polarization activity-based probe | inhibition, % at 5.96 µM | 0.68% of 320,000 active | AID 2751, 2010; in the data active = inhibition above about 43%;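 note: 0% = enzyme with DMSO and 100% = wells lacking enzyme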
PP1 inh: PP1-alpha phosphatase inhibitors, primary screen, counter-screen for PP5 inhibitor project, biochemical, fluorescence, OMFP substrate, single point; 0.9% of 320,000 active; AID 2235, 2010; Serine/threonine-protein phosphatase PP1-alpha catalytic subunit (Homo sapiens), P62136; purified PP1alpha; inhibition, % at 6.7 µM;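 active = inhibition above the mean inhibition of all tested compounds plus 3 SD, computed separately for each screening campaign, cut at about 15% in these data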
* marks the source's active call; other numbers are inactive results; i = inactive; / = no result given. Shown are actives, neighbours in structure and some others; about 2.3% of the full set was active somewhere.

SMILES | CTSL1 counter | PP5 primary | UBC13 inh | UCH37 inh | PREPL inhibitor | PP1 inh
C=CCSc1nc2ccsc2c(=O)n1-c1ccccc1 | 0 | -1 | 0 | -1 | 5 | -2
O=C(N/N=C/C=C/c1ccccc1)c1cccnc1 | 10 | 1 | -16 | / | 20 | 2
O=C1CC(=C(c2ccccc2)c2ccccc2)C(=O)N1CCCN1CCN(c2cccc(Cl)c2)CC1 | -1 | 4 | 2 | -1 | 18 | 17*
N=c1n(Cc2ccccc2)c2ccccc2n1CC(O)c1ccccc1 (stereo not given) | 1 | 0 | 12 | 5 | 43* | -2
COc1ccc(C=NNC(=O)c2cc(C)oc2C)cc1OC | / | / | / | 10 | / | /
COc1ccc(-c2cc(C(=O)OCC(=O)NC3CC3)c3ccccc3n2)cc1 | / | 2 | 36 | -105 | 6 | 0
COc1ccc2c(c1)c(=O)oc1cc(OCC(=O)N3CCCC(C)C3)ccc12 (stereo not given) | 3 | 2 | 20 | -306 | 3 | 16*
O=C(O)c1[nH]c2ccccc2c1C(c1cc(Cl)cc([N+](=O)[O-])c1O)c1c(C(=O)O)[nH]c2ccccc12 | -2 | 1 | -49 | 13 | 1 | 15*
COc1ccc(NC(=O)Nc2nnc(CC(=O)NCc3ccccc3)s2)cc1 | 5 | 5 | -1 | -1 | 9 | 16*
Cc1ccc(S(=O)(=O)/N=C2\C(=O)c3ccccc3C([O-])=C2n2cc[n+](CCC(C)C)c2)cc1 | 7 | 1 | -98 | 31* | 18 | -1
CC(=NNC(=O)c1cc(-c2cccc([N+](=O)[O-])c2)n[nH]1)c1ccccc1O | / | / | / | 2 | / | /
Brc1ccc(-c2ccc(C=NNc3nc(N4CCOCC4)nc(N4CCOCC4)n3)o2)cc1 | / | / | / | -39 | / | /
CC(/C=C\C=C\c1ccccc1)=N\NC(=O)c1cncc(Br)c1 | 7 | 1 | -17 | / | -2 | 1
O=C(CSc1ncn[nH]1)N1CCOCC1 | 60* | 4 | 14 | 0 | 6 | -1
CCCc1ccc(-c2cc(C(=O)N/N=C/c3ccc([N+](=O)[O-])o3)c3ccccc3n2)cc1 | 3 | 0 | -17 | / | 7 | 17*
CCOC(=O)c1sc(NC(=O)CSc2n[nH]c(-c3ccncc3)n2)c(C#N)c1C | 2 | 2 | -10 | 2 | 10 | 3
CN1CCCc2cc(C=O)ccc21 | 2 | -2 | -7 | 10 | 28 | 3
N#CC(=NNc1ccc([N+](=O)[O-])cc1)C(=N)N1CCCCC1 | / | / | / | 23* | / | /
O=C(CN1C(=O)S/C(=C\c2cccs2)C1=O)Nc1ccc(O)c(C(=O)O)c1 | 4 | -2 | / | 21* | 6 | 4
COc1cc(C(=O)OC(C)C(=O)NC2CCCCC2C)c([N+](=O)[O-])cc1OC (stereo not given) | -1 | 1 | -12 | 4 | 12 | -1
Cc1cc(C2=NNC(=Nc3ccccc3)SC2)c(C)n1C | 1 | 0 | -2 | 5 | 12 | 16*
O=C(c1ccccc1)N1CCN(C(=O)c2cc3ccccc3o2)CC1 | 3 | -1 | 4 | 27* | 0 | -2
Cc1ccc(-n2ncc(C#N)c2N=CN(C)C)cc1 | / | / | / | -1 | / | /
COc1c(Cl)cc(Cl)cc1C=NNC(=O)c1nnn(-c2nonc2N)c1CN1CCC(C)CC1 | / | / | / | 2 | / | /
CCOc1cccc2sc(N(CCCN(C)C)C(=O)c3ccc(S(=O)(=O)N(C)c4ccccc4)cc3)nc12 | -3 | 4 | 38 | 2 | -26 | 3
SMILES | CTSL1 counter | PP5 primary | UBC13 inh | UCH37 inh | PREPL inhibitor | PP1 inh
COc1cc(Oc2ccccc2)nc(N)n1 | 30* | 5 | 5 | 3 | 12 | 1
COc1ccc(/C=C(/NC(=O)c2ccc(C)cc2)C(=O)NCC2CCCO2)cc1 (stereo not given) | 2 | 1 | -10 | 3 | -3 | -3
CC(C)CCNc1nc(-c2ccco2)c2c(c1C#N)CCCC2 | 19* | 2 | -19 | -442 | -3 | -1
Cc1ccc(C2CC(c3cccs3)=NN2C(=O)CCl)cc1 (stereo not given) | 52* | 4 | 8 | / | 1 | 0
CC(=O)N1CC=CC1(CC(C)C)C(=O)NCc1cc(F)cc(C(F)(F)F)c1 (stereo not given) | 55* | 1 | -16 | 3 | 4 | 3
CCCCCCN1C=CC(=C/C=C(\C#N)C(=O)OCC)C=C1 | 10 | 1 | -350 | 21* | 26 | -5
N/C(CCS(=O)(=O)c1ccc(Cl)cc1)=N\OC(=O)c1ccccc1C(F)(F)F | 19* | 4 | -1 | 3 | 7 | 2
O=C(Cn1cncc1-c1ccc([N+](=O)[O-])cc1)Nc1cccc2ccccc12 | 0 | -1 | / | 4 | 26 | 21*
CCC(=O)c1cc2c(C)cc(=O)oc2c(C)c1OC(C)=O | 1 | 1 | 35 | i | -5 | -4
Cc1nn(-c2ccccc2)c(N2CCCC2)c1/C=N/NC(=S)Nc1ccc(F)cc1 | 2 | 0 | -17 | / | 13 | -1
CCS(=O)(=O)C1=NN2C(=N)/C(=C\c3ccc(OCCOc4cccc(OC)c4)c(OC)c3)C(=O)N=C2S1 | 7 | 3 | / | 4 | 5 | 16*
C=CCn1c(C)cc(C(=O)CSc2nnc(NCc3ccccc3)s2)c1C | 3 | 12* | / | 5 | 15 | 4
C[n+]1cc(C(=O)N2CCCCC2)ccc1/C=C/c1c[nH]c2ccccc12 | 5 | 4 | i | 24* | 1 | -6
CN(C)C(CNC(=O)C1CCCN(C(=O)c2ccc(Cl)cc2)C1)c1ccco1 (stereo not given) | 18* | 0 | 11 | 1 | 6 | -2
COc1cc(C=NNC(=O)C(N)=O)cc(OC)c1O | / | / | / | 11 | / | /
CC(=O)N1CCN(c2ccccc2NC(=O)c2cc(Br)ccc2Cl)CC1 | 0 | 0 | -1 | 0 | 10 | 3
Cn1c(=O)c(C(=O)NNC(=O)c2ccc(Br)cc2)c(O)c2ccccc21 | -4 | 0 | -5 | 1 | 8 | 0
CC1(C)S[C@@H]2[C@H](NC(=O)COc3ccccc3)C(=O)N2C1C(=O)OCC1CCCCC1 (stereo not given in full) | 1 | 7 | -2 | -1 | -5 | -12
COC(=O)c1ccc(-c2ccco2)n1Cc1nc(-c2ccc(OC)c(OC)c2)oc1C | 19* | 2 | 5 | 4 | -14 | -1
CN(C(=O)CSc1ncnc2sc(-c3ccccc3)cc12)C1CCS(=O)(=O)C1 (stereo not given) | 1 | 4 | -14 | 0 | 5 | 0
COc1ccc(-c2ccc(CNCc3ccccn3)o2)cc1Cl | -1 | 2 | / | / | 51* | 4
COc1ccc(-c2cc(-c3c(O)c(OC)c4occc4c3OC)[nH]n2)cc1OC | -2 | 6 | 10 | 1 | 51* | 3
CC(=O)Nc1cccc(C(=O)NN=Cc2cccnc2)c1 | / | / | / | 2 | / | /
O=C(C=C(O)c1ccccc1)C(=O)NNC(=O)c1ccccc1 | / | / | / | 15 | / | /
